Source: ChEMBL document CHEMBL1128226, “Phosphinyl acid-based bisubstrate analog inhibitors of Ras farnesyl protein transferase” (J Med Chem, 1995)

Tests used:
[1] = target: T1, Protein farnesyltransferase (Homo sapiens, UniProt P49354+P49356); assay: Inhibition of Ras Farnesyltransferase enzyme from pig brain; parameters: species or system Sus scrofa; conditions: target entry is the homologue from another species; read-out: I50
In short: (§1)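 Pig brain FPT purified about 2000-fold over crude cytosol. Reaction contains 1 μM [3H]FPP, 7 μM recombinant p21 H-Ras (E. coli, partially purified), 25 mM MgCl2, 10 mM DTT and 100 mM HEPES 7.4, with inhibitor usually 360 to 0.02 μM. Run 1 h at 37 °C, then SDS/TCA precipitation, filtration and scintillation counting. Triplicate points; IC50 from % control vs log concentration; each compound tested at least twice.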

[2] = target: Geranylgeranyl transferase type I (Homo sapiens, UniProt P49354+P53609); assay: Inhibition of Geranylgeranyl transferase type I from porcine brain tissue; parameters: species or system Sus scrofa; conditions: target entry is the homologue from another species; read-out: I50
In short: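 Porcine brain GGT-I, partially purified; substrates 12 μM bacterially expressed p21 rasCVLL and 0.5 μM [3H]GGPP (19.3 Ci/mmol), with 10 mM DTT, 5 mM MgCl2, 5 μM ZnCl2, 100 mM HEPES pH 7.4. Incubated 1 h at 37 °C. Protein precipitated with SDS/TCA, filtered, radioactivity counted. Triplicates, SEM reported; IC50 determined.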

[3] = target: T1, Protein farnesyltransferase; assay: Inhibition of Ras Farnesyltransferase from pig brain; parameters: species or system Sus scrofa; conditions: target entry is the homologue from another species; read-out: I50; in short: as §1
[4] = target: T1, Protein farnesyltransferase; assay: Inhibition of Ras Farnesyltransferase obtained from pig brain; 'a' indicates prodrug; parameters: species or system Sus scrofa; conditions: target entry is the homologue from another species; in short: as §1
[5] = system: Geranylgeranyl transferase type I (Sus scrofa); assay: Inhibition of Geranylgeranyl transferase type I from porcine brain tissue; 'a' indicates prodrug

SMILES	IC50 [1] [µM]	IC50 [2] [µM]	IC50 [3] [µM]	I50 [4]	I50 [5]
CC(C)=CCC/C(C)=C/CC/C(C)=C/CP(=O)(O)OCC(=O)N[C@H](C(=O)N[C@@H](CC(C)C)C(=O)N[C@@H](CO)C(=O)O)C(C)C	0.06	59			
CSCC[C@H](NC(=O)[C@@H](NC(=O)[C@@H](NC(=O)CCP(=O)(O)C/C=C(\C)CC/C=C(\C)CCC=C(C)C)C(C)C)C(C)C)C(=O)O		21	0.006		
COC(=O)[C@H](CCSC)NC(=O)[C@@H](NC(=O)[C@@H](NC(=O)CCP(=O)(O)C/C=C(\C)CC/C=C(\C)CCC=C(C)C)C(C)C)C(C)C				Prepared and evaluated as prodrugs	Prepared and evaluated as prodrugs
COC(=O)[C@H](CCSC)NC(=O)[C@@H](NC(=O)[C@@H](NC(=O)COP(=O)(O)C/C=C(\C)CC/C=C(\C)CCC=C(C)C)C(C)C)C(C)C				Prepared and evaluated as prodrugs	Prepared and evaluated as prodrugs
CSCC[C@H](NC(=O)[C@@H](NC(=O)[C@@H](NC(=O)COP(=O)(O)C/C=C(\C)CC/C=C(\C)CCC=C(C)C)C(C)C)C(C)C)C(=O)O	0.0062	10			
